In PMC4136711 (Journal of Medicinal Chemistry, 2014):

What was measured:
SETD8 = target: T1, SETD8 (Homo sapiens, UniProt Q9NQR1); format: binding
T1 sequence (Q9NQR1 257-378 limits assumed): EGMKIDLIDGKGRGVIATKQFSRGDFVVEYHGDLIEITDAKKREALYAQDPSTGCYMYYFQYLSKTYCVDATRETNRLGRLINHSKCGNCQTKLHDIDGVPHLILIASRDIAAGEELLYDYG

L3MBTL1 = L3MBTL1 (Homo sapiens, UniProt Q9Y468); conditions: methyllysine reader protein
PRC2 complex = PRC2 complex (Homo sapiens, UniProt Q15910); experiment: Selectivity assay; format: biochemical; conditions: read-out: estimated IC50 PRC2
Sequence of PRC2 complex (Q15910 whole entry): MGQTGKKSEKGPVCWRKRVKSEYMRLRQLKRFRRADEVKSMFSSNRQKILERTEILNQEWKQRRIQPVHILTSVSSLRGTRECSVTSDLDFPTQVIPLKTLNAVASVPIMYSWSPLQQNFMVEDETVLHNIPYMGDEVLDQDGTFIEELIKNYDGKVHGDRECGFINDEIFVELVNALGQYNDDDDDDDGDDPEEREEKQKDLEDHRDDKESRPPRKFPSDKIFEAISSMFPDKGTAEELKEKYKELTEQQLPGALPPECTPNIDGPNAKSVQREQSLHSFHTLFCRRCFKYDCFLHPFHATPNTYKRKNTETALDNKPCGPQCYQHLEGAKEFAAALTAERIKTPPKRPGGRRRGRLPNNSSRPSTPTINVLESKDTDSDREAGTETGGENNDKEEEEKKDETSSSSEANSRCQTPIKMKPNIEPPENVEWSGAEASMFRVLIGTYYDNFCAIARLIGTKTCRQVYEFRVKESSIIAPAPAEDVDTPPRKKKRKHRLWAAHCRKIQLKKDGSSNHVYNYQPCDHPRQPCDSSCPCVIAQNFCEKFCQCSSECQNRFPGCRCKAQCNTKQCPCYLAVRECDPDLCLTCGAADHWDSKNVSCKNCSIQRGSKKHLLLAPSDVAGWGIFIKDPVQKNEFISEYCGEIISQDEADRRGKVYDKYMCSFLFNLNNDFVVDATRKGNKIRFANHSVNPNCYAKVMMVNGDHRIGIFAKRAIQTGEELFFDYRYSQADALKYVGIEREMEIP
Sequence of PRC2 complex (O75530 whole entry partner): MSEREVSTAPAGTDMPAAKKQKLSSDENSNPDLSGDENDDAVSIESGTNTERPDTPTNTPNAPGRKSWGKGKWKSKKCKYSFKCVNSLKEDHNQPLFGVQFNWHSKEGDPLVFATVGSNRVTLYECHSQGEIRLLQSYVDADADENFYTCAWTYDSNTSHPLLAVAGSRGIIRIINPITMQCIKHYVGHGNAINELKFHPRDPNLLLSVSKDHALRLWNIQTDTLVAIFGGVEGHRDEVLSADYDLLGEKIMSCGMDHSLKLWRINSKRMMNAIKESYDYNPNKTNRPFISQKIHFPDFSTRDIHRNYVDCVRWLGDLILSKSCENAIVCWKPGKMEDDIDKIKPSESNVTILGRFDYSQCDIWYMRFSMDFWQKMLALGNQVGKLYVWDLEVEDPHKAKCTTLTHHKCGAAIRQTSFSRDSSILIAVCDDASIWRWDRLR
Sequence of PRC2 complex (Q15022 whole entry partner): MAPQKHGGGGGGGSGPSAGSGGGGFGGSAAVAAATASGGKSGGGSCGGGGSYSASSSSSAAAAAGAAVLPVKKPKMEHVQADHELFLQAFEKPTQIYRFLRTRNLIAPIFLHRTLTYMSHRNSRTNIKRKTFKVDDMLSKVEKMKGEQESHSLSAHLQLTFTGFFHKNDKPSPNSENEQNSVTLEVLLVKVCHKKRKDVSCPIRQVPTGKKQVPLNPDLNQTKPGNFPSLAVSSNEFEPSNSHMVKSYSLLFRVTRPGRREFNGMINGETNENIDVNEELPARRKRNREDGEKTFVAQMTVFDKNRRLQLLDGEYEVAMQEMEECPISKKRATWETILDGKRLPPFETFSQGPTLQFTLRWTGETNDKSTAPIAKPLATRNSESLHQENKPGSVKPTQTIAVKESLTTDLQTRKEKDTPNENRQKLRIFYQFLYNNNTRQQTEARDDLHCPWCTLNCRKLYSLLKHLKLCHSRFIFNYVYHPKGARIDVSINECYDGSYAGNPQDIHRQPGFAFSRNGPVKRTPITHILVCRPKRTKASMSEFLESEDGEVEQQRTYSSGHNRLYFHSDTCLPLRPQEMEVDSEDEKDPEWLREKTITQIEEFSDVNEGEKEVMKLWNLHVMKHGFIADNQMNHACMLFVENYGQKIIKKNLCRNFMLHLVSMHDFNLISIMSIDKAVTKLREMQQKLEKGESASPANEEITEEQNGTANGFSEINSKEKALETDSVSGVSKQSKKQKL
Outline: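 Tritium-labelled methyl transfer from 3H-SAM to peptide substrate, with substrates near their Km values for the enzyme. Test compound ranged from 100 nM to 100 μM. Reactions were quenched with 7.5 M guanidine hydrochloride, diluted in 20 mM Tris pH 8.0, and captured on FlashPlates for 1 h before counting CPM. The no-compound signal defined 100% activity and the no-enzyme signal defined 0%.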

Sequence of L3MBTL1 (Q9Y468 whole entry, species assumed): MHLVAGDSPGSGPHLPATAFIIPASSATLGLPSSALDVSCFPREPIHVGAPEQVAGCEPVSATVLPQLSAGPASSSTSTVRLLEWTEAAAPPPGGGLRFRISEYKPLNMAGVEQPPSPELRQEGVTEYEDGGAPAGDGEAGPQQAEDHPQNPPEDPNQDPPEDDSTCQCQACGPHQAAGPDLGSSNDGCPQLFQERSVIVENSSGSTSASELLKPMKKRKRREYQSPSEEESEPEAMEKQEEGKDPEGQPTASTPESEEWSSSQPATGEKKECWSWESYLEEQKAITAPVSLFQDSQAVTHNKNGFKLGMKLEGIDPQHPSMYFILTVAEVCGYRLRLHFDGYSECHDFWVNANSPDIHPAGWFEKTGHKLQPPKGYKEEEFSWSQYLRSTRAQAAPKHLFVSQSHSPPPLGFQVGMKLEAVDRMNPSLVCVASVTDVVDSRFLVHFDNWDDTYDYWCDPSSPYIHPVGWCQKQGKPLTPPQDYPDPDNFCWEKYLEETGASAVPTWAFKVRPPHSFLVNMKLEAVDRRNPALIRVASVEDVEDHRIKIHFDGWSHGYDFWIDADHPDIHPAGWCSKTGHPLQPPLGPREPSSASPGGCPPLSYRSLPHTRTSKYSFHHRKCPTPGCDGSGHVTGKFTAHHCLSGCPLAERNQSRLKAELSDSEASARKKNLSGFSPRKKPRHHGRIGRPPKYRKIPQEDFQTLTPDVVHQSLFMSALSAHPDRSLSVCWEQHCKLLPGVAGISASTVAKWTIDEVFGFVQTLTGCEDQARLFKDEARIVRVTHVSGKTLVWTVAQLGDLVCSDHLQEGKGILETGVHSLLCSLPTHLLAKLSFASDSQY

Compound	Displacement of FITC-labeled H4K20me peptide (FP), in words (SETD8)	Activity for L3MBTL1 (L3MBTL1)	potency estimated from few doses (PRC2 complex) [µM]
COc1cc2nc(N3CCCC3)nc(N(C)CCCCCN3CCCC3)c2cc1OC [Compound 14, 6,7-Dimethoxy-N-methyl-2-(pyrrolidin-1-yl)-N-(5-(pyrrolidin-1-yl)pentyl)quinazolin-4-amine]	did not displace the peptide		
COc1cc2nc(N3CCCC3)nc(NCCCCCN3CCCC3)c2cc1OC [Compound 1, 6,7-Dimethoxy-2-(pyrrolidin-1-yl)-N-(5-(pyrrolidin-1-yl)pentyl)quinazolin-4-amine]		no appreciable activity	> 50
